Source: article PMC4489446 (Memórias do Instituto Oswaldo Cruz, 2015)

Tests used:
[1] = test system: Leishmania amazonensis promastigotes; assay: In vitro activity against promastigotes; assay type: cell-based; settings: 72 h; for IC50: Leishmania amazonensis; for MPC (minimal parasiticide concentration): promastigotes, 26 °C, mean ± SD
Procedure, shortened: (§1)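 Strains: L. amazonensis MHOM/77/LTB0016, L. infantum MHOM/FR/78/LEM75, L. braziliensis MHOM/BR/75/M2 903. Log-phase promastigotes at 5 x 10^5/mL in Schneider's with 10% heat-inactivated FBS; compound added from two-fold DMSO stocks (4 mg/mL–3.9 µg/mL), DMSO at most 0.5%. Incubated 72 h at 26 °C. MPC = geometric mean (4 replicates) of concentrations fully stopping motility, by microscope. Then p-nitrophenyl phosphate, 3 h 37 °C, A405, minus parasite-free drug wells. IC50 by Emax sigmoid fit; at least three repeats.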

[2] = test system: intracellular amastigotes; assay: Activity against intracellular amastigotes in mouse peritoneal macrophages; assay type: cell-based; settings: drug concentrations not toxic to mouse peritoneal macrophages used as host cells; data not shown
[3] = test system: Leishmania infantum promastigotes; assay: In vitro activity against promastigotes; assay type: cell-based; settings: 72 h; for IC50: Leishmania infantum; for MPC (minimal parasiticide concentration): promastigotes, 26 °C, mean ± SD
Procedure, shortened: as §1

[4] = test system: Leishmania braziliensis promastigotes; assay: In vitro activity against promastigotes; assay type: cell-based; settings: 72 h; for IC50: Leishmania braziliensis; for MPC (minimal parasiticide concentration): promastigotes, 26 °C, mean ± SD
Procedure, shortened: as §1

[5] = test system: Leishmania amazonensis; assay: Mouse model of experimental cutaneous leishmaniasis, lesion size; assay type: in vivo, BALB/c mice; settings: furvina 2 mg/Kg, UC245 100 mg/Kg; for average lesion size with respect to the control group: experiment 2: early lesions, intraperitoneal every 12 h for 14 days, 28 days of follow up; for effect on chronic lesions (in words): experiment 3: chronic lesions, 18 weeks post-infection, every 12 h for 14 days
Procedure, shortened: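 Female BALB/c mice (16-18 g, 6-8 weeks) infected intradermally in the footpad with 5 x 10^6 stationary-phase promastigotes. Intraperitoneal dosing every 12 h for 14 days, test compounds in Miglyol 810. Controls were untreated infected mice and amphotericin B (1 mg/Kg in early lesions; 5 mg/Kg every 48 h in chronic). Lesions measured weekly by Vernier calliper; chronic size taken as dorsoplantar × lateral diameter.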

[6] = Cytotoxicity against mammalian cells; assay type: cell-based; settings: human, HeLa-KB cells (subline of HeLa, ATCC CCL-17)
Procedure, shortened: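 HeLa-KB cells seeded at 4 x 10^4/mL in RPMI-1640 with 10% heat-inactivated FCS and held 24 h (5% CO2). Medium was replaced by test compound in fresh medium, 30 µg/mL to 100 ng/mL, in triplicate, with a podophyllotoxin positive control. After 72 h, alamarBlue for 4 h, then fluorescence at 530/585 nm. CC50 from a nonlinear Emax sigmoid fit; at least three repeats.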

[7] = test system: promastigotes of Leishmania amazonensis, Leishmania infantum and Leishmania braziliensis; assay type: cell-based; settings: read-out: Average IC50
Procedure, shortened: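 IC50 was measured separately for L. amazonensis, L. infantum and L. braziliensis promastigotes. Each assay: 72 h at 26 °C, phosphatase read-out (p-nitrophenyl phosphate, A405), Emax sigmoid fit. The average IC50 is the arithmetic mean of the three species' IC50 values.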

IC50 [1] [nM]	IC50 [3] [nM]	IC50 [4] [nM]	IC50 [7] [nM]	Compound	MPC (minimal parasiticide concentration) ([1]; complete arrest of motion) [µM]	efficacy in reducing the percentage of infected cells [2]	MPC (minimal parasiticide concentration) ([3]; complete arrest of motion) [µM]	MPC (minimal parasiticide concentration) ([4]; complete arrest of motion) [µM]	average lesion size with respect to the control group [5] [%]	effect on chronic lesions (in words) [5]	CC50 at 72 h [6] [nM]	MPC (minimal parasiticide concentration) ([1]; amphotericin B) [nm]	MPC (minimal parasiticide concentration) ([3]; amphotericin B) [nm]	MPC (minimal parasiticide concentration) ([4]; amphotericin B) [nm]
900 ± 200	900 ± 300	1000 ± 300	930	CC(=Cc1ccc(Br)o1)[N+](=O)[O-] [UC245, 2-bromo-5-(2-methyl-2-nitrovinyl)-furan]	6.1 ± 0.4	under 50%	2.7 ± 0.4	5.7 ± 0.4	55	did not show any efficacy	16700 ± 1800			
29 ± 5	14 ± 4	14 ± 3		C[C@@H]1[C@H](O)[C@@H](C)/C=C/C=C/C=C/C=C/C=C/C=C/C=C/[C@H](O[C@@H]2O[C@H](C)[C@@H](O)[C@H](N)[C@@H]2O)C[C@@H]2O[C@](O)(C[C@@H](O)C[C@@H](O)[C@H](O)CC[C@@H](O)C[C@@H](O)CC(=O)O[C@H]1C)C[C@H](O)[C@H]2C(=O)O [Amphotericin B, amphotericin B, reference compound]								55 ± 7	17 ± 5	30 ± 6
800 ± 300	1200 ± 300	900 ± 400	970	O=[N+]([O-])C(Br)=Cc1ccc(Br)o1 [Furvina, 2-bromo-5-(2-bromo-2-nitrovinyl)-furan]	5.2 ± 0.4	under 50%	2.9 ± 0.3	1.7 ± 0.4	59	progressively decreased lesion sizes	13600 ± 2200			
				COc1cc([C@@H]2c3cc4c(cc3[C@H](O)[C@H]3COC(=O)[C@H]23)OCO4)cc(OC)c1OC [podophyllotoxin, reference compound]							5.3 ± 1.4			
